{"data": "Assay results pooled from the literature", "target": "Mitogen-activated protein kinase kinase kinase 5 (MAP3K5, Homo sapiens, UniProt Q99683)", "One construct used (Q99683 1-1374)": "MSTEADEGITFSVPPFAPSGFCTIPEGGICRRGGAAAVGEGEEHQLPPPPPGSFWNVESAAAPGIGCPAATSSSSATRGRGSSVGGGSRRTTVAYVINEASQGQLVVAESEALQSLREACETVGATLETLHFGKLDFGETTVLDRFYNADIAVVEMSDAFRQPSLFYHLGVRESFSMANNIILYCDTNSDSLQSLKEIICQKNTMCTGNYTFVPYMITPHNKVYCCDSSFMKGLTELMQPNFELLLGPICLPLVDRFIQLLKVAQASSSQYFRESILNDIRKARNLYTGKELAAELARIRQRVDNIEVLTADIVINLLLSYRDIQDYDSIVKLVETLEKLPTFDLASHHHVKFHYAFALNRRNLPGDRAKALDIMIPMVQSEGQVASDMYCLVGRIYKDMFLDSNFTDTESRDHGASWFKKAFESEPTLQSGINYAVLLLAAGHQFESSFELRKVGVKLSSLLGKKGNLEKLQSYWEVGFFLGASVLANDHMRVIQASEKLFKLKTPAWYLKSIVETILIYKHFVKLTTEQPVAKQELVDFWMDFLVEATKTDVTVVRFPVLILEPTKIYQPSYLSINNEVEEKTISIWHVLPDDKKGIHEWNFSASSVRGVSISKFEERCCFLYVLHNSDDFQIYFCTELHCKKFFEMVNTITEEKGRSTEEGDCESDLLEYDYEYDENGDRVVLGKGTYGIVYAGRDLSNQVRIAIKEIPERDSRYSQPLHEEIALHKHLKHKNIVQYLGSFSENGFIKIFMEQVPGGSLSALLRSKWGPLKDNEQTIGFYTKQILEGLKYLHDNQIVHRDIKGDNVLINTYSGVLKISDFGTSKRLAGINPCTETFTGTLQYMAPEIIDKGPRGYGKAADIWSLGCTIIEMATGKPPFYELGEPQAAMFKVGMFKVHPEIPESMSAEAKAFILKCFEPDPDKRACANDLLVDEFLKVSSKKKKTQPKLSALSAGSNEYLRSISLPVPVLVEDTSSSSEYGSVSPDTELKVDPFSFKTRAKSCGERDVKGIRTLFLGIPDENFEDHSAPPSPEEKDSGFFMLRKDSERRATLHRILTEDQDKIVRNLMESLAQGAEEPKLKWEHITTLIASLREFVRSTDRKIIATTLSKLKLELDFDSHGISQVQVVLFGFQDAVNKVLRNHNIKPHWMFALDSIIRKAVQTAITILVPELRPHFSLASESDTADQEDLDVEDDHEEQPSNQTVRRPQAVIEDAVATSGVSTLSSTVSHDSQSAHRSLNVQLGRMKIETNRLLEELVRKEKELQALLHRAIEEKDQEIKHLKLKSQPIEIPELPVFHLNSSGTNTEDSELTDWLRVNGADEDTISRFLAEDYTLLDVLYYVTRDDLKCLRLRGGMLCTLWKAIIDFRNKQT", "note": "Each line is one published result; the experiments were not run side by side."}
{"Compound": "COc1ccc2oc(-c3ccc4nc(N)oc4c3)c/c(=N\\c3ccccc3NC(=O)CCN)c2c1", "observed": "binding", "tested at": "1 µM", "measurement": "remaining binding", "result": "100%"}
{"Compound": "CO[C@@H]1[C@H](N(C)C(=O)c2ccccc2)C[C@H]2O[C@]1(C)n1c3ccccc3c3c4c(c5c6ccccc6n2c5c31)C(=O)NC4", "observed": "enzyme activity", "action": "inhibitor", "tested at": "1 µM", "measurement": "inhibition", "result": "0%"}
{"Compound": "Cc1cc(O)c(-c2ccc([C@@H](C)CN(C)C)cc2)c2c1[nH]c(=O)c1sccc12", "observed": "enzyme activity", "action": "inhibitor", "tested at": "0.1 µM", "measurement": "inhibition", "result": "-7.51%"}
{"Compound": "CN1CCN(C(=O)c2ccc(NC(=O)Nc3ccc(N(C)c4ccnc(Nc5ccc(CS(C)(=O)=O)cc5)n4)cc3)cc2)CC1", "observed": "binding", "tested at": "1 µM", "measurement": "remaining binding", "result": "100%"}
{"Compound": "C#Cc1cc(-c2cc(Nc3nc(N[C@@H](C)c4ccc(F)cn4)ncc3Cl)n[nH]2)ccc1C=O", "observed": "enzyme activity", "action": "inhibitor", "tested at": "0.2 µM", "measurement": "inhibition", "result": "4.04%"}
{"Compound": "Cc1ccc(NC(=O)c2ccnc(C(F)(F)F)c2)cc1-c1cc(OCCO)nc(N2CCOCC2)c1", "observed": "binding", "tested at": "1 µM", "measurement": "remaining binding", "result": "92%"}
{"Compound": "C=CC(=O)N1CCC[C@@H](n2nc(-c3ccc(Oc4ccccc4)cc3)c3c(N)ncnc32)C1", "observed": "enzyme activity", "action": "inhibitor", "tested at": "1 µM", "measurement": "inhibition", "result": "10%"}
{"Compound": "CCCCC(=O)Nc1ccc(-c2ccc3ncn(CCC)c(=O)c3c2)cn1", "observed": "binding", "technique": "competition with immobilised ligand", "tested at": "0.5 µM", "measurement": "remaining binding", "result": "91%"}
